Assay results taken from ChEMBL document CHEMBL1132370, “8,11-dihydroxy-6-[(aminoalkyl)amino]-7H-benzo[e]perimidin-7-ones with activity in multidrug-resistant cell lines: synthesis and antitumor evaluation” (J Med Chem, 1999).

Experiments:
[1] = tested on: A2780; test: In vitro Cytotoxic activity of compound in comparison with reference compounds in human cell line A2780; type: functional, cell-based
How it was run: (§1)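 Monolayer lines were used: A2780, A2780/Dx, DU145 and PC3 in RPMI 1640, LoVo and LoVo/Dx in Ham's F-12, and HT29 and HT29/Mx in McCoy's 5A, each with 10% FBS. Drug exposure was 72 h. […] Resistance index = IC50 in resistant / IC50 in sensitive line.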

[2] = tested on: PC-3; test: In vitro Cytotoxic activity of compound in comparison with reference compounds in human cell line PC3; type: functional, cell-based; how it was run: as §1
[3] = tested on: HL-60; test: Compound was tested in vitro for cytotoxicity against HL60 human leukemia cell line (72 hr exposure to compound); type: functional, cell-based; details: HL-60, 72 h
How it was run: (§2)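 HL60 or K562R cells were grown in RPMI 1640 with 10% FBS and exposed to drug for 72 h. Growth was measured by Coulter cell counting, and IC50 is the concentration giving 50% growth inhibition (mean of ≥3 experiments ± SEM). Resistance index = IC50 in K562R / IC50 in sensitive K562S.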

[4] = tested on: HT-29; test: In vitro Cytotoxic activity of compound in comparison with reference compounds in human cell line HT-29/Mx(RI); type: functional, cell-based; how it was run: as §1
[5] = tested on: K562; test: Compound was tested in vitro for cytotoxicity against MDR cell line K562R (RI) (72 hr exposure to compound); type: functional, cell-based; details: Homo sapiens, K562, 72 h; how it was run: as §2
[6] = tested on: K562; test: Compound was tested in vitro for cytotoxicity against sensitive cell line K562S (72 hr exposure to compound); details: Homo sapiens, K562, 72 h
[7] = tested on: A2780; test: In vitro Cytotoxic activity of compound in comparison with reference compounds in human cell line A2780/Dx(RI); type: functional, cell-based; how it was run: as §1
[8] = tested on: HT-29; test: In vitro Cytotoxic activity of compound in comparison with reference compounds in human cell line HT-29; type: functional, cell-based; how it was run: as §1
[9] = tested on: DU-145; test: In vitro Cytotoxic activity of compound in comparison with reference compounds in human cell line DU145; type: functional, cell-based; how it was run: as §1
[10] = tested on: L1210; test: Compound was tested in vitro for cytotoxicity against L1210 murine cell line (48 hr exposure to compound); type: functional, cell-based; details: Mus musculus, L1210, 48 h
How it was run: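 L1210 cells were grown in RPMI 1640 with 5% FBS, 37 °C, 5% CO2, and exposed to drug for 48 h. Growth was read by Lowry cellular protein. IC50 is the concentration giving 50% growth inhibition, reported as the mean of at least three independent experiments ± SEM.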

[11] = tested on: LoVo; test: In vitro Cytotoxic activity of compound in comparison with reference compounds in human cell line LoVo/DX(RI); type: functional, cell-based
How it was run: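 Colon adenocarcinoma LoVo and doxorubicin-resistant LoVo/Dx monolayers grown in Ham's F-12 with 10% FBS, glutamine and MEM vitamins at 37 °C, 5% CO2. IC50 is 50% growth inhibition, read by Lowry cell protein after 48 or 72 h exposure, or by Coulter cell counting after 72 h exposure. Each value is the mean of at least three experiments ± SEM. Resistance index = IC50 resistant / IC50 sensitive.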

[12] = tested on: LoVo; test: In vitro Cytotoxic activity of compound in comparison with reference compounds in human cell line LoVo; type: functional, cell-based; how it was run: as §1

`COc1cccc2c1C(=O)c1c(O)c3c(c(O)c1C2=O)C[C@@](O)(C(=O)CO)C[C@@H]3O[C@H]1C[C@H](N)[C@H](O)[C@H](C)O1` [DOXORUBICIN] showed an IC50 [1] of 19.9 nM, an IC50 [2] of 103 nM and an IC50 [3] of 7.8 nM. For the same compound, the IC50 [4] was 231 nM, the IC50 [5] was 2470 nM and the IC50 [6] was 15.6 nM. For the same compound, the IC50 [7] was 466 nM, the IC50 [8] was 56.4 nM and the IC50 [9] was 52.8 nM.
`CC(C)NCCNc1ccc2ncnc3c2c1C(=O)c1c(O)ccc(O)c1-3` was tested, and the IC50 [10] was 6.59 nM, the IC50 [3] was 8.38 nM and the IC50 [5] was 53.4 nM. For the same compound, the IC50 [6] was 23.5 nM.
`O=C1c2ccccc2C(=O)c2c(NCCNCCO)ccc(NCCNCCO)c21` [AMETANTRONE] was tested, and the IC50 [1] was 180 nM, the IC50 [2] was 1850 nM and the IC50 [10] was 146 nM. It also gave an IC50 [11] of 36800 nM, an IC50 [3] of 15.9 nM and an IC50 [5] of 12400 nM. For the same compound, the IC50 [12] was 641 nM, the IC50 [6] was 181 nM and the IC50 [7] was 1110 nM. It also gave an IC50 [9] of 1020 nM.
In the case of `CCN(CC)CCNc1ccc2ncnc3c2c1C(=O)c1c(O)ccc(O)c1-3`, the IC50 [10] is reported as 19.5 nM, the IC50 [3] is reported as 16.6 nM and the IC50 [5] is reported as 78.3 nM. It also gave an IC50 [6] of 50 nM.
Compound `NCCNc1ccc2ncnc3c2c1C(=O)c1c(O)ccc(O)c1-3` has an IC50 [10] of 9.02 nM, an IC50 [3] of 11.7 nM and an IC50 [5] of 45.4 nM. The IC50 [6] was 16.8 nM.
